Five compounds from ChEMBL document CHEMBL2331310 (Bioorg Med Chem Lett, 2013) can be followed below.

Molecules are shown by their SMILES. Activity calls are given as the source filed them. The calls are words filed in the database; no cut-off is given here.

In data set [1] the test system is DU-145. Put plainly: Cytotoxicity against human DU145 cells expressing AGT at 10 to 80 uM after 4 hrs by clonogenic assay. It counts as functional, cell-based. The procedure, abridged: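 DU145 human prostate carcinoma cells, which naturally express about 42,000 AGT molecules/cell, were exposed to graded drug concentrations for 4 h or 24 h. Cytotoxicity was expressed as LC50.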

Data set [2] in a line: Half life in 1 mM potassium phosphate buffer at pH 7.4 at 50 uM by spectrophotometric analysis. It counts as physicochemical.
The test system of data set [3] is DU-145. The data set is described as follows: Cytotoxicity against human DU145 cells expressing AGT after 4 to 24 hrs by clonogenic assay. In kind it is functional. The conditions noted are these: read-out: LC50 (the source's name). In outline: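 Human prostate carcinoma cells with natural AGT expression (42,000 molecules/cell) were exposed to graded concentrations for 4 h or 24 h. LC50 was read from cytotoxicity curves.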

For the next data set, the system named is L1210. Put plainly: Binding affinity to mouse L1210 cell DNA assessed as DNA cross-linking activity at 10 to 50 uM using H33258 dye by rapid DNA renaturation assay. In kind it is cell-based.
In data set [4] the test system is DU-145. The data set is described as follows: Induction of AGT ablation in human DU145 cells assessed as [benzene-3H]-O6-benzylguanine binding at 80 uM after 4 hrs. It counts as functional. In outline:
(§1)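 DU145 human prostate carcinoma cells (about 42,000 AGT molecules/cell) were treated with 80 μM agent for 2 h or 4 h. Remaining AGT level was then measured relative to untreated cells.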

Data set [5] has as its system EMT6. The data set is described as follows: Cytotoxicity against mouse AGT negative EMT6 cells under aerobic conditions after 4 to 24 hrs by clonogenic assay. It counts as functional, cell-based. The settings on record: for CC50: read-out: LC50 (the source's name). The procedure, abridged: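 Murine mammary carcinoma cells lacking AGT expression were exposed to graded concentrations for short (4 h) or long (24 h) periods. LC50 was taken from cytotoxicity curves.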

Data set [6] has as its system DU-145. The data set is described as follows: Ratio of laromustine IC50 for compound IC50 for human DU145 cells expressing AGT. It counts as functional.
The subject of data set [7] is DU-145. Put plainly: Induction of AGT ablation in human DU145 cells assessed as [benzene-3H]-O6-benzylguanine binding at 80 uM after 2 hrs. It counts as functional. The procedure, abridged:
as §1

Data set [8] concerns EMT6. The data set is described as follows: Ratio of laromustine IC50 for compound IC50 for mouse AGT negative EMT6 cells. In kind it is functional.
The test system of data set [9] is DU-145. Put plainly: Cytotoxicity against human DU145 cells expressing AGT after 4 to 24 hrs by clonogenic assay in presence of 100 uM of AGT inhibitor O6-BG. In kind it is functional, cell-based. The procedure, abridged: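 DU145 cells (42,000 AGT molecules/cell) were pretreated with 100 μM O6-BG for 2 h, then exposed to graded drug concentrations. Cytotoxicity was then assessed.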

Turning to `CN(N=O)C(=O)N(N(CCCl)S(C)(=O)=O)S(C)(=O)=O`, the outcome in the data set with DU-145 [1], in the data set on L1210 and with DU-145 [9] was Active. The same compound had a half-life at 50 µM in [2] of 10 min. The CC50 is 6.3 µM in the data set with DU-145 [3] and 0.7 µM with EMT6 [5]. Also, the Activity is greater than 90% in the data set on DU-145 [4] and greater than 80% with DU-145 [7]. The figures for the “Ratio IC50” value with DU-145 [6] and in the data set with EMT6 [8] were greater than 12 and 12, respectively.
In the case of `CS(=O)(=O)NN(CCCl)S(C)(=O)=O` [VPN-4090CE], in data set [2], the half-life at 50 µM was found to be 0.55 min. Also, the outcome in the data set on L1210 was Active.
As for `CNC(=O)N(N(CCCl)S(C)(=O)=O)S(C)(=O)=O` [LAROMUSTINE], the outcome in the data set with DU-145 [1], in the data set with L1210 and in the data set with DU-145 [9] was Active. Also, the CC50 in the data set on DU-145 [3] was greater than 80 µM; in the data set on EMT6 [5], 8.3 µM.
As for `CN(NS(C)(=O)=O)S(C)(=O)=O`, in the data set on DU-145 [3], the CC50 was 1600 µM. In addition, half-maximal inhibition with EMT6 [5] (IC50) was put at 3000 µM.
Regarding `CN(N(C(=O)N(CCCl)N=O)S(C)(=O)=O)S(C)(=O)=O`, the result with DU-145 [1], in the data set on L1210, with DU-145 [4], in the data set on DU-145 [7] and in the data set with DU-145 [9] was Active. The half-life at 50 µM in [2] was determined as 13.4 min.

One may read the half-life as the time in which the quantity being followed falls by half. Low values mean rapid decline, high ones slow decline. A word on the IC50: it is the concentration that gives 50% inhibition. Read a high IC50 as lower potency.
